The array DNA melting data of Ke et al. (doi:10.1101/2024.01.08.574731)

Tests used:
[1] = folding enthalpy; higher = less favourable; fluorescence melt of hairpins on a sequencing array, two-state fit; conditions: sodium 0.088 M
How it was run: (§1)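 Melting temperature and folding enthalpy were derived from bootstrapped two-state fits. The fitted temperatures were raised by 9.35 °C to agree with UV melts, and four replicates were combined by inverse variance. The underlying data were Cy3 fluorescence images of library hairpins, with annealed Cy3 and quencher oligos, on a sequenced MiSeq flow cell in 50 mM Na-HEPES pH 8.0, 25 mM NaCl, taken in 2.5 °C steps up to 60 °C, normalised to pre-quench Cy3 and to control constructs.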

[2] = melting temperature; fluorescence melt of hairpins on a sequencing array, two-state fit, raised by 9.35 °C to match UV melts; conditions: sodium 0.088 M
How it was run: as §1

| Sequence | folding enthalpy [1] [kcal/mol] | Tm [2] [°C] |
| --- | --- | --- |
| GACCTCGCGAAAGCGGTC (((..(((....)))))) | -12.3 | 42.3 |
| GATCGCCATCGCGATC ((((((....)))))) | -31.5 | 65 |
| GCGAATGGAAACACTCGC ((((.((....)).)))) | -35.2 | 46.2 |
| GATCGACCCTTCGATC ((((((....)))))) | -45.1 | 53.4 |
| GATCGCTACTGCGATC ((((((....)))))) | -34.5 | 68.5 |
| GCCGCTGGAAACAGTGGC (((.(((....))).))) | -50.7 | 62.9 |
| GGAATTGGAAACGATTCC (((((.(....).))))) | -34.4 | 45.6 |
| GCATTCCCGAAAGGGTGC (((..(((....)))))) | -20.9 | 43.5 |
| GCTAGAACGAAAGTTAGC (((..(((....)))))) | -26.6 | 38.3 |
| GGGTCCGAAAGGAGCCCC ((((((....)))..))) | -11 | 66.4 |
| GATCAGCCGACTGATC ((((((....)))))) | -35.5 | 49.6 |
| GCAGACGAAAGTCGGTGC ((((((....)))..))) | -19.3 | 50.2 |
| CGATCGGAAACGAGGTCG ((((((....)))..))) | -13.5 | 31 |
| GGTTTGGGAAACCAAATC (.(((((....))))).) | -31.1 | 44.5 |
| GGCTCTCGAAAGAGGGCC (((.(((....))).))) | -39.3 | 64.7 |
| GCCTTGCGAAAGCGTGGC (((..((....))..))) | -22.8 | 60.3 |
| GATGCTGCGAAAGCAATC (((..(((....)))))) | -9.87 | 29.3 |
| GTGATACGAAAGTACAC (((.(((....)))))) | -25.8 | 43.7 |
| GTGCGTGGAAACATGCGC (.((.((....)).)).) | -29.6 | 49.5 |
| TTTACGAAAGTAAA (((((....))))) | -13.5 | 42.7 |
| GAAATGGCGAAAGCCTTC (((..(((....)))))) | -7.87 | 23 |
| GTTCGCGAAAGCGGGAAC ((((((....)))..))) | -11.8 | 40.7 |
| GATCCAGCCTTGGATC ((((((....)))))) | -37.2 | 53.5 |

| Sequence | folding enthalpy [1] [kcal/mol] | Tm [2] [°C] |
| --- | --- | --- |
| GGTGGCGAAAGCCTGACC ((((((....)))..))) | -14.2 | 41.9 |
| GCGGTGTGCCGC ((((....)))) | -19.1 | 67.6 |
| GCGTTTGCGAAAGCACGC (((..(((....)))))) | -22.6 | 55.2 |
| GATCGTTGAGACGATC ((((((....)))))) | -39.4 | 58.1 |
| GTAGCTGGAAACGGCTAC (((((.(....).))))) | -40.8 | 52.5 |
| GGGCTCACGAAAGTGCCC (((..(((....)))))) | -21 | 51.9 |
| GTACACGAAAGTGATAC ((((((....))).))) | -17.1 | 40.1 |
| GCCCTAGCGAAAGCTGGC (((..(((....)))))) | -13.7 | 48 |
| GTTATAGAAATATAAC ((((((....)))))) | -17.1 | 33.6 |
| GGGATACGAAAGTAGCCC (((.(((....))).))) | -43.9 | 63.1 |
| GATCCTGCCGAGGATC ((((((....)))))) | -32.1 | 53 |
| TACGAGAAATCGTA (((((....))))) | -14.9 | 37.5 |
| GTTGGGCGAAAGCCGAAC (((.(((....))).))) | -19.5 | 53.2 |
| GTTTTCTCGAAAGAGAAC (((..(((....)))))) | -15.3 | 34.7 |
| CGTGCGGAAACGCCAACG ((((((....)))..))) | -19.2 | 39.4 |
| GAGACAGGAAACTGTTTC ((.((((....)))).)) | -29.1 | 37.9 |
| GATCACGAAAGTGTAATC ((((((....)))..))) | -10.3 | 30.1 |
| GCACGGCGAAAGCTTTGC (((..((....))..))) | -22.6 | 38.3 |
| GCGTCAGAACGC ((((....)))) | -23.6 | 52 |
| GATCCTAGGCAGGATC ((((((....)))))) | -35.4 | 53.3 |
| GATCCACGCGTGGATC ((((((....)))))) | -49.9 | 64.4 |
| GATTATGGAAACATAATC (((((((....))))))) | -38.2 | 49.1 |
| GATCCTCCAGAGGATC ((((((....)))))) | -35.5 | 55.5 |

| Sequence | folding enthalpy [1] [kcal/mol] | Tm [2] [°C] |
| --- | --- | --- |
| GACCATGGAAACGTGGTC (((((.(....).))))) | -42.7 | 52.6 |
| CGTTTCGGAAACGATACG (((.(((....))).))) | -33.6 | 45.6 |
| GCCTTGCGAAAGCTATGC ((.(.((....)).).)) | -8.48 | 44.5 |
| CGCTTACGGAAACGTGCG (((..(((....)))))) | -24.4 | 42.7 |
| GATCATGACGATGATC ((((((....)))))) | -40.3 | 50.8 |
| GATTACCGAAAGGTTATC (((.(((....))).))) | -26.1 | 42.4 |
| GCAACGCGAAAGCCTGGC ((.(.((....)).).)) | -6.76 | 30.8 |
| GATCGGGAACCCGATC ((((((....)))))) | -42.4 | 63.7 |
| GTTACCCGAAAGGGGAAC (((.(((....))).))) | -32.2 | 61.5 |
| GATCATACCGATGATC ((((((....)))))) | -35.7 | 46.9 |
| GCAGGCGAAAGCCTTTGC ((((((....)))..))) | -11 | 41 |
| GAAATGCGAAAGCATTC (((.(((....)))))) | -10.9 | 45.6 |
| GATCGTCGAGACGATC ((((((....)))))) | -36.9 | 60 |
| GTCACCGAAAGGTCTGAC ((((((....)))..))) | -15.2 | 33.7 |
| GGGGGAGGAAACTCTCCC (((.(((....))).))) | -38 | 52.7 |
| GCGAAACGAAAGTTACGC (((.(((....))).))) | -40.1 | 58.6 |
| GCTAACGAAAGTTTTAGC ((((((....)))..))) | -17.4 | 33.6 |
| GTGGCCGAAAGGCTACAC ((((((....)))..))) | -13.5 | 58.2 |
| GCGTGGCGACGC ((((....)))) | -16.4 | 65.1 |
| GATCTCGGTCGAGATC ((((((....)))))) | -41.5 | 56.2 |
| GTACACCGAAAGGTTAC (((.(((....)))))) | -20.5 | 39.9 |
| GGAGTCGGAAACGGTTCC (((..((....))..))) | -27.1 | 34.6 |
| GTCGTAACGAAAGTTGAC (((..(((....)))))) | -22.4 | 35.8 |

| Sequence | folding enthalpy [1] [kcal/mol] | Tm [2] [°C] |
| --- | --- | --- |
| GATCGAAATTTCGATC ((((((....)))))) | -41.2 | 53.7 |
| GCCTCGCGAAAGCTACGC ((.(.((....)).).)) | -5.87 | 20 |
| GCACCGCGAAAGCTTTGC (((..((....))..))) | -12 | 36.2 |
| GCGAGGACGAAAGTCCGC (((..(((....)))))) | -8.47 | 56.2 |
| GAATGTGGAAACACATCC (.(((((....))))).) | -14.1 | 36 |
| GCCTTAGGAAACTAAGAC (.(((((....))))).) | -13.8 | 30.1 |
| GGGGTCGAAAGACTTCCC ((((((....)))..))) | -15.6 | 39 |
| GTCAAGGGAAACCTTGAC (((((((....))))))) | -47.2 | 58 |
| GCACGTGGAAACGTGTGC ((((..(....)..)))) | -24.8 | 58.5 |
| GGATTCGAAAGAAGCTCC ((((((....)))..))) | -14.2 | 32.8 |
| GTCGATCGAAAGATGAC (((.(((....)))))) | -26.9 | 43.7 |
| GATCGTTAAACGATC ((((((...)))))) | -34.6 | 53.2 |
| GCATCGGGAAACCGACGC ((.((((....)))).)) | -42.1 | 50.4 |
| GAGAACGGAAACGTTTTC ((.((((....)))).)) | -25.3 | 41.3 |
| GTAGCAGGAAACTGCCAC ((.((((....)))).)) | -14.3 | 36.7 |
| GCGGCTCGAAAGAGCGC (((.(((....)))))) | -20.1 | 68.8 |
| GCCGCCGAAAGGCCGGGC ((((((....)))..))) | -16.9 | 60.4 |
| GGTGATGGAAACATCACC (((((((....))))))) | -39.6 | 65.6 |
| GATCCCGCAGGGGATC ((((((....)))))) | -15.7 | 65.5 |
| GCTAGGCGAAAGCTAAGC (((..((....))..))) | -18.6 | 48.7 |
| GGTACAACGAAAGTTACC (((..(((....)))))) | -17.3 | 33.3 |
| GCAATGCCGAAAGGCTGC (((..(((....)))))) | -15.6 | 49.1 |
| GTGGCCGAAAGGCGACAC ((((((....)))..))) | -14 | 57.4 |
